# Test results: ChEMBL document CHEMBL1145087 (J Med Chem, 2003)
# pEC50, pIC50, pKi: −log10 of the molar value.
# What was measured:
# [1] = organism: Homo sapiens; assay: Relative potency for human androgen and progesterone receptors
# [2] = molecular target: T1, Estrogen receptor (Homo sapiens, UniProt Q92731+P03372); assay: Antagonistic efficacy against human estrogen receptor; assay type: functional
# Summary of the method: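 Cotransfection LUC reporter assay for hER. Antagonist efficacy is the % maximal inhibition of a standard agonist (estradiol is the reference agonist for hER) applied at its EC50.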
# [3] = molecular target: T2, Progesterone receptor (Homo sapiens) (UniProt P06401); assay: Percent agonistic effect towards human progesterone receptor in CV-1 cells; assay type: functional, cell-based
# T2 sequence (whole entry): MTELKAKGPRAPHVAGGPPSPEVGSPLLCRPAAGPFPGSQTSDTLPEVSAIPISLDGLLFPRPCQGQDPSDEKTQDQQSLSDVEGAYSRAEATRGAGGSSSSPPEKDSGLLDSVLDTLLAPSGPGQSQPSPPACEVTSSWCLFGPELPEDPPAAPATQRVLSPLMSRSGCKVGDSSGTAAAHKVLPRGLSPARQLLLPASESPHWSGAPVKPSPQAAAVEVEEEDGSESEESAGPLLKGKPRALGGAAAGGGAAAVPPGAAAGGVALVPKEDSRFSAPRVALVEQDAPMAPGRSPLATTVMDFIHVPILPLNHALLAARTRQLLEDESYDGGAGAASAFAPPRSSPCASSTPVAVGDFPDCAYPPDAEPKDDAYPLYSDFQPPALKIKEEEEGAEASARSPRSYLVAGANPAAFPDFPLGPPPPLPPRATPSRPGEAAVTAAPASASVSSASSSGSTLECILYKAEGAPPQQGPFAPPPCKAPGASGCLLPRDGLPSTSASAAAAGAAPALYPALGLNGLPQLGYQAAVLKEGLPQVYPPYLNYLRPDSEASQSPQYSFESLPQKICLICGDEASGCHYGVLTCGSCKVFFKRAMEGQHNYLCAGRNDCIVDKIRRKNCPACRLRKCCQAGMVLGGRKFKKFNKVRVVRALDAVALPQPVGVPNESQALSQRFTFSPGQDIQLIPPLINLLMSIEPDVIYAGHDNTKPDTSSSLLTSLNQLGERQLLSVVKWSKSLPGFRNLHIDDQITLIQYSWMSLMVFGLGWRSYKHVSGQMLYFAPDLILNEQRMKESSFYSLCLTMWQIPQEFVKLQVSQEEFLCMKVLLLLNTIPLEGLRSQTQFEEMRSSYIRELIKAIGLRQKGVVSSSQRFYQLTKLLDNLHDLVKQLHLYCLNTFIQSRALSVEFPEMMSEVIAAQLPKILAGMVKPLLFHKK
# [4] = molecular target: T1, Estrogen receptor
# [5] = molecular target: T3, Progesterone receptor (Homo sapiens, UniProt P06401); assay: Agonistic activity against human progesterone receptor in CV-1 cells; assay type: functional, cell-based
# T3 sequence (P06401 whole entry): T2 sequence (whole entry)
# [6] = organism: Homo sapiens; assay: Relative potency for human estrogen and progesterone receptors
# [7] = organism: Homo sapiens; assay: Relative potency for human glucocorticoid and progesterone receptors
# [8] = molecular target: T3, Progesterone receptor; assay: Binding affinity towards human progesterone receptor A isoform using progesterone as radioligand
# [9] = molecular target: T4, Androgen receptor (Homo sapiens, UniProt P10275)
# T4 sequence (P10275 whole entry): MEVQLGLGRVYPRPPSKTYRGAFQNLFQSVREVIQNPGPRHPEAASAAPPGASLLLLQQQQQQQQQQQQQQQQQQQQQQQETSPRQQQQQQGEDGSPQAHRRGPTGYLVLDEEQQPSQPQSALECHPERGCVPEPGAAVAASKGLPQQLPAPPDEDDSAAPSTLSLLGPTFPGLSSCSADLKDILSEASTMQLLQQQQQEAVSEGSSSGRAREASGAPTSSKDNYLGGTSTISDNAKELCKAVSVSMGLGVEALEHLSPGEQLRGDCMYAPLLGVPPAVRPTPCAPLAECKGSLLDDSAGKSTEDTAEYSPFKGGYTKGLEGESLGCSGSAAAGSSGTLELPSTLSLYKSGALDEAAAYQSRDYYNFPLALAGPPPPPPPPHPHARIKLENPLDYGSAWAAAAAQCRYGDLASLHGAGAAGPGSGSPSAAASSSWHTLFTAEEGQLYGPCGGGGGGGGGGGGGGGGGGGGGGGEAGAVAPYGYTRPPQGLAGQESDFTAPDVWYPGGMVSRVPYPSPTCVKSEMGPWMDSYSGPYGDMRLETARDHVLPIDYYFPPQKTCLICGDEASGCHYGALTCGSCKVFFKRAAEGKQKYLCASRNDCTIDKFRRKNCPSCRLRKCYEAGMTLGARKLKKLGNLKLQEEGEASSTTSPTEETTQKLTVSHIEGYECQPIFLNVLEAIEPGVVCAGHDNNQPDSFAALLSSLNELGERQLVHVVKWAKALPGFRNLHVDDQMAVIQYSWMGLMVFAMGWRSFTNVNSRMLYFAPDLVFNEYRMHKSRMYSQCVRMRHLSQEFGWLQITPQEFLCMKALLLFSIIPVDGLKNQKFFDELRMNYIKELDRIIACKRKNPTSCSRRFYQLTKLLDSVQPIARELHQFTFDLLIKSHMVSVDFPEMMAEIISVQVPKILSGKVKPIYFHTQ
Ratio [1],Efficacy [3] [%],pEC50 [5],Ratio [6],Ratio [7],pKi [8],SMILES,Efficacy [2] [%],IC50 [4] [nM],pIC50 [9]
> 1000,163,8.85,> 1000,212,8.82,CC1=CC(C)(C)Nc2ccc3c(c21)/C(=C/c1ccccc1C)Oc1c(F)cccc1-3,41,2443,–
> 1000,161,8.70,> 1000,39,8.64,CCc1ccccc1/C=C1\Oc2ccc(F)cc2-c2ccc3c(c21)C(C)=CC(C)(C)N3,–,–,–
429,171,8.68,> 1000,119,9.21,CC1=CC(C)(C)Nc2ccc3c(c21)/C(=C/c1ccccc1)Oc1c(F)cccc1-3,–,–,6.05

SMILES,Ratio [1],Efficacy [3] [%],pEC50 [5],Ratio [6],Ratio [7],pKi [8],Efficacy [2] [%],IC50 [4] [nM],pIC50 [9]
CC1=CC(C)(C)Nc2ccc3c(c21)/C(=C/c1ccncc1C)Oc1ccc(F)cc1-3,> 1000,138,–,255,54,8.85,44,1149,–
CC1=CC(C)(C)Nc2ccc3c(c21)/C(=C/c1ccsc1)Oc1ccc(F)cc1-3,303,174,9.15,> 1000,141,8.89,36,3488,6.67
